Measured values: ChEMBL document CHEMBL2321804, “Development of small-molecule P-gp inhibitors of the N-benzyl 1,4-dihydropyridine type: novel aspects in SAR and bioanalytical evaluation of multidrug resistance (MDR) reversal properties” (Bioorg Med Chem, 2013)

Columns and labels:
[1] = biological target: T1, ATP-dependent translocase ABCB1 (Homo sapiens, UniProt P08183); assay: Inhibition of human MDR1 expressed in mouse L5178Y cells assessed as […] by measuring fluorescence activity ratio at 1 uM preincubated for 10 mins measured after 40 mins relative to control; format: cell-based
T1 sequence (P08183 whole entry): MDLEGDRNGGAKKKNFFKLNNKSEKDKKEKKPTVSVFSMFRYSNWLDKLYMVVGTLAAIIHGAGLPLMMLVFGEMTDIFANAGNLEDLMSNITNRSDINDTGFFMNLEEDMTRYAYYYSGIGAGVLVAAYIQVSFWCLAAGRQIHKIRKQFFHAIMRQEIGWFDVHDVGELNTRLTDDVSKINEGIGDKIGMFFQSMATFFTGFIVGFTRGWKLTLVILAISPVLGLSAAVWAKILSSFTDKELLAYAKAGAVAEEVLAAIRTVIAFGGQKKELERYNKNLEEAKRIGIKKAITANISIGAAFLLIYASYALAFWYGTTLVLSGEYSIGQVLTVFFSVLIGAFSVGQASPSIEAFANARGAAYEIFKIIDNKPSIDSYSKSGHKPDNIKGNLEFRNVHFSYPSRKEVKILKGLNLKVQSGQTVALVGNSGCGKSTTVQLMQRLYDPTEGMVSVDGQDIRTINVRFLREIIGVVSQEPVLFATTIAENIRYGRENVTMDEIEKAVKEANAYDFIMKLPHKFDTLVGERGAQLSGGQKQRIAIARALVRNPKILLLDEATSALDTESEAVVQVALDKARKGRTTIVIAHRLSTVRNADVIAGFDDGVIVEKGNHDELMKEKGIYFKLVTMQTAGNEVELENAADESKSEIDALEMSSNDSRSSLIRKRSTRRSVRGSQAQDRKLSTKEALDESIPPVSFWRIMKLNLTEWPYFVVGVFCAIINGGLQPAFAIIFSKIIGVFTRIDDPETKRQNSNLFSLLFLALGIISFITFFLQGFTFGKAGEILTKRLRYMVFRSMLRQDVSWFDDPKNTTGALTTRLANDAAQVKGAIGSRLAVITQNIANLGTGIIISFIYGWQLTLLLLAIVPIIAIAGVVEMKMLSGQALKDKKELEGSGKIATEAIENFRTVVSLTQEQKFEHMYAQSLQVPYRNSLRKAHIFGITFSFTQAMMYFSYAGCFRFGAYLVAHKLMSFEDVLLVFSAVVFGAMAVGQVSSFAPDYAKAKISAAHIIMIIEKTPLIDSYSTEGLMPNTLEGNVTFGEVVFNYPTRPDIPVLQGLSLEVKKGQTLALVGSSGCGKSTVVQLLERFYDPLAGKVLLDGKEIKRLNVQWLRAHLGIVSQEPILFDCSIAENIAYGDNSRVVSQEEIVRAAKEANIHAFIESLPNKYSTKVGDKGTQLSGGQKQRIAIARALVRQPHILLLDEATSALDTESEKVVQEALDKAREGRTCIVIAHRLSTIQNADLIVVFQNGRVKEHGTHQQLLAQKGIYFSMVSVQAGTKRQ
Method in brief: (§1)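 Transfected P-gp L5178Y subline and parental cells, 1 x 10^6/mL in serum-free McCoy's 5A, were preincubated 10 min at rt with inhibitor (DMSO stock 1.0 mg/mL). Rhodamine 123 followed (5 µL of 0.5 mM), 40 min at 37 °C, then two PBS washes. Flow cytometry on 1 x 10^4 cells. FAR = MDR/parental uptake, each normalised to its own untreated control.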

[2] = biological target: T1, ATP-dependent translocase ABCB1; assay: Inhibition of human MDR1 expressed in mouse L5178Y cells assessed as […] by measuring fluorescence activity ratio at 10 uM preincubated for 10 mins measured after 40 mins relative to control; format: cell-based; method in brief: as §1
[3] = biological target: T1, ATP-dependent translocase ABCB1; assay: Inhibition of human MDR1 expressed mouse L5178Y cells assessed as reduction of daunorubicin IC50 for cytotoxicity at 2.5 uM after 24 hrs by MTT assay; format: cell-based; set-up: scale not given: the % may be the effect or the level left
Method in brief: (§2)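 Daunorubicin at 0.01 to 10 µM was combined with inhibitor at 2.5, 5 or 10 µM in the P-gp overexpressing L5178Y subline, 24 h at 37 °C, 5% CO2. Readout was MTT (4 h), SDS/acetic acid/DMSO lysis, A560. IC50 came from mean percent growth inhibition, n = 3.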

[4] = biological target: T1, ATP-dependent translocase ABCB1; assay: Inhibition of human MDR1 expressed mouse L5178Y cells assessed as reduction of liposomal daunorubicin IC50 for cytotoxicity at 10 uM after 24 hrs by MTT assay; format: cell-based
[5] = biological target: T1, ATP-dependent translocase ABCB1; assay: Inhibition of human MDR1 expressed mouse L5178Y cells assessed as reduction of daunorubicin IC50 for cytotoxicity at 5 to 10 uM after 24 hrs by MTT assay; format: cell-based; method in brief: as §2
[6] = Cytotoxicity against mouse L5178Y cells expressing p-gp assessed as cell viability at 10 uM after 24 hrs by MTT assay; format: ADME, cell-based; settings: read-out: Activity
Method in brief: (§3)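 Parental L5178Y mouse T-lymphoma cells and the human mdr1-transfected P-gp subline were kept in McCoy's 5A with 10% FCS, 2 mM L-glutamine and gentamicin, 37 °C, 5% CO2; the subline also got colchicine 60 ng/mL. Dihydropyridines were added at 1 to 80 µM final, 24 h at 37 °C. MTT was read at 560 nm after SDS/acetic acid/DMSO lysis. Triplicate runs.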

[7] = Cytotoxicity against mouse L5178Y cells assessed as cell viability at 2.5 uM after 24 hrs by MTT assay; format: cell-based; settings: read-out: Activity; method in brief: as §3
[8] = Cytotoxicity against mouse L5178Y cells expressing p-gp assessed as cell viability at 2.5 uM after 24 hrs by MTT assay; format: ADME, cell-based; settings: read-out: Activity; method in brief: as §3
[9] = biological target: T1, ATP-dependent translocase ABCB1; assay: Inhibition of human MDR1 expressed mouse L5178Y cells assessed as reduction of liposomal daunorubicin IC50 for cytotoxicity at 2.5 uM after 24 hrs by MTT assay; format: cell-based
Method in brief: (§4)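 Liposomal daunorubicin (DaunoXome) was tested in the P-gp overexpressing L5178Y subline after preincubation with inhibitor at 2.5 µM or higher levels, 24 h at 37 °C, 5% CO2. Readout was MTT, lysis, then A560. IC50 came from mean percent growth inhibition of triplicate runs.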

[10] = Cytotoxicity against mouse L5178Y cells assessed as cell viability at 10 uM after 24 hrs by MTT assay; format: cell-based; settings: read-out: Activity; method in brief: as §3
[11] = system: L5178Y; assay: Cytotoxicity against mouse L5178Y cells after 24 hrs by MTT assay; format: functional, cell-based
Method in brief: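 Mouse T-lymphoma L5178Y parental cells and the mdr1-transfected L5178Y mdr subline were grown in McCoy's 5A with 10% FCS (mdr subline kept in colchicine 60 ng/mL). Compounds were tested at 1 to 80 µM final for 24 h at 37 °C in 5% CO2. MTT was added for 4 h, then SDS/acetic acid/DMSO lysis and A560 read-out. Run in triplicate.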

[12] = system: L5178Y; assay: Ratio of IC50 for mouse L5178Y cells expressing p-gp to IC50 for mouse L5178Y cells; format: functional
Method in brief: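 Parental L5178Y and P-gp-expressing L5178Y mdr cells were exposed to daunorubicin at 0.01–10 µM plus P-gp inhibitor for 24 h at 37 °C in 5% CO2. Viability was read by MTT (4 h) with SDS/acetic acid/DMSO lysis and A560. IC50s came from mean percent growth inhibition in triplicate, and the ratio is the mdr-line IC50 over the parental IC50.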

[13] = system: L5178Y; assay: Cytotoxicity against mouse L5178Y cells expressing p-gp after 24 hrs by MTT assay; format: functional, cell-based
Method in brief: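 Daunorubicin, 0.01 to 10 µM, was given to the P-gp expressing L5178Y subline (McCoy's 5A, 10% FCS, colchicine 60 ng/mL) in 96-well plates, 24 h at 37 °C, 5% CO2. MTT (5 mg/mL stock) was added for 4 h, cells were lysed 30 min in SDS/acetic acid/DMSO, and A560 was read. IC50 came from mean percent growth inhibition of triplicate runs.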

[14] = biological target: T1, ATP-dependent translocase ABCB1; assay: Inhibition of human MDR1 expressed mouse L5178Y cells assessed as reduction of liposomal daunorubicin IC50 for cytotoxicity at 1 uM after 24 hrs by MTT assay; format: cell-based; set-up: scale not given: the % may be the effect or the level left
[15] = biological target: T1, ATP-dependent translocase ABCB1; assay: Inhibition of human MDR1 expressed mouse L5178Y cells assessed as reduction of liposomal daunorubicin IC50 for cytotoxicity at 5 to 10 uM after 24 hrs by MTT assay; format: cell-based; method in brief: as §4

Work on `CCOC(=O)C1=CN(Cc2ccccc2)C=CC1c1cccc(C(F)(F)F)c1` (configuration not stated) yielded an RFU [1] of 1.17 and an RFU [2] of 2.33.

`CCOC(=O)C1=CN(Cc2ccccc2)C=CC1c1ccc(OC)cc1` (configuration not stated) showed an RFU [1] of 1.52 and an RFU [2] of 3.13.

In the case of `CCOC(=O)C1=CN(Cc2cccc3ccccc23)C=CC1c1ccccc1` (configuration not stated), the RFU [1] is reported as 1.28 and the RFU [2] is reported as 2.74.

Compound `CCOC(=O)C1=CN(Cc2ccccc2)C=CC1c1cccc2ccccc12` (configuration not stated) has an RFU [1] of 1.43 and an RFU [2] of 3.45.

With `CCOC(=O)C1=CN(Cc2ccccc2)C=CC1c1ccc(C)cc1` (configuration not stated) the RFU [1] was 1.34 and the RFU [2] was 2.54.

`CCOC(=O)C1=CN(Cc2ccccc2)C=CC1c1cccc(Cl)c1` (configuration not stated) gave an RFU [1] of 1.25 and an RFU [2] of 2.67.

Work on `COC(=O)C1=CN(Cc2ccccc2)C=CC1c1cccc(Cl)c1` (configuration not stated) yielded an RFU [1] of 1.12 and an RFU [2] of 1.39.

With `CCOC(=O)C1=CN(Cc2ccc(C)cc2)C=CC1c1ccccc1` (configuration not stated) the RFU [1] was 2.54, the Activity [3] was greater than 50% and the RFU [2] was 7.8. For the same compound, the Activity [4] was “Active” and the Activity [5] was “Active”.

With `COC(=O)C1=CN(Cc2ccc(C)cc2)C=CC1c1ccccc1` (configuration not stated) the RFU [1] was 1.72, the viability at 24 h, 10 µM [6] was 75% and the RFU [2] was 7.8. For the same compound, the viability at 24 h, 2.5 µM [7] was 95%, the viability at 24 h, 2.5 µM [8] was 81% and the Activity [9] was “Active”. The Activity [4] was “Active” and the viability at 24 h, 10 µM [10] was 75%.

In the case of `COc1cccc2c1C(=O)c1c(O)c3c(c(O)c1C2=O)C[C@@](O)(C(C)=O)C[C@@H]3O[C@H]1C[C@H](N)[C@H](O)[C@H](C)O1` (stereo in doubt; form 2) [DAUNORUBICIN], the IC50 [11] is reported as 0.73 µM, the “Ratio IC50” value [12] is reported as greater than 10 and the IC50 [13] is reported as 7.73 µM.

For `COc1ccc(CCN(C)CCCC(C#N)(c2ccc(OC)c(OC)c2)C(C)C)cc1OC` (configuration not stated) [VERAPAMIL], the RFU [1] was 0.89 and the RFU [2] was 2.94.

With `CCOC(=O)C1=CN(Cc2ccccc2OC)C=CC1c1ccccc1` (configuration not stated) the RFU [1] was 1.72 and the RFU [2] was 4.64.

Compound `CCOC(=O)C1=CN(Cc2ccccc2)C=CC1c1ccccc1OC` (configuration not stated) has an RFU [1] of 1.18 and an RFU [2] of 2.38.

Work on `COC(=O)C1=CN(Cc2ccccc2OC)C=CC1c1ccccc1` (configuration not stated) yielded an RFU [1] of 1.82 and an RFU [2] of 3.97.

`COC(=O)C1=CN(Cc2ccccc2)C=CC1c1cccc(C(F)(F)F)c1` (configuration not stated) showed an RFU [1] of 1.05 and an RFU [2] of 1.53.

Compound `CCOC(=O)C1=CN(Cc2ccc(OC)cc2)C=CC1c1ccccc1` (configuration not stated) has an RFU [1] of 1.32, a viability at 24 h, 10 µM [6] of 85% and an Activity [14] greater than 60%. For the same compound, the Activity [15] was “Active”, the RFU [2] was 4.89 and the viability at 24 h, 2.5 µM [7] was 97%. For the same compound, the Activity [9] was “Active”, the Activity [4] was “Active” and the viability at 24 h, 10 µM [10] was 100%.

Work on `COC(=O)C1=CN(Cc2ccccc2)C=CC1c1ccc(OC)cc1` (configuration not stated) yielded an RFU [1] of 0.85 and an RFU [2] of 2.95.

`COC(=O)C1=CN(Cc2ccccc2)C=CC1c1cccc(Br)c1` (configuration not stated) showed an RFU [1] of 1.05 and an RFU [2] of 1.22.

`COC(=O)C1=CN(Cc2ccccc2)C=CC1c1cccc2ccccc12` (configuration not stated) showed an RFU [1] of 1.22 and an RFU [2] of 2.35.

`COc1cccc2c1C(=O)c1c(O)c3c(c(O)c1C2=O)C[C@@](O)(C(C)=O)C[C@@H]3O[C@H]1C[C@H](N)[C@H](O)[C@H](C)O1` (stereo in doubt; form 1) [DAUNORUBICIN] gave an IC50 [11] of 0.3 µM and an IC50 [13] of 2.32 µM.

`COC(=O)C1=CN(Cc2ccccc2)C=CC1c1ccc(C)cc1` (configuration not stated) gave an RFU [1] of 1.11 and an RFU [2] of 1.88.

Compound `COC(=O)C1=CN(Cc2ccccc2)C=CC1c1ccccc1OC` (configuration not stated) has an RFU [1] of 1.13 and an RFU [2] of 1.76.

`CCOC(=O)C1=CN(Cc2ccccc2)C=CC1c1cccc(Br)c1` (configuration not stated) showed an RFU [1] of 1.27 and an RFU [2] of 2.76.

Work on `COC(=O)C1=CN(Cc2ccc(OC)cc2)C=CC1c1ccccc1` (configuration not stated) yielded an RFU [1] of 1.5 and an RFU [2] of 4.13.

For `COC(=O)C1=CN(Cc2cccc3ccccc23)C=CC1c1ccccc1` (configuration not stated), the RFU [1] was 1.19 and the RFU [2] was 2.19.
